# Assay results reported in article PMC9902323 (Clinical Drug Investigation, 2023).
# How the values were obtained:
# [1] = system: individuals with type 2 diabetes; test: Safety assessments; format: in vivo, human; conditions: all injection regions; N (%) of 25
# In short: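 Over three treatment periods, 25 participants with type 2 diabetes each received one 5.6 U/kg s.c. dose per region (thigh, abdomen, upper arm), stayed in-house to 60 h, and underwent a 36–60 h glucose clamp at 7.5 mmol/L. Monitoring covered adverse events, labs, vital signs and examination. Hypoglycaemia levels: 1, plasma glucose <3.9 and ≥3.0 mmol/L; 2, <3.0 mmol/L; 3, severe cognitive impairment needing assistance.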
# [2] = Pharmacokinetics; format: in vivo, human; conditions: single s.c. dose 5.6 U/kg; p < 0.001
# [3] = system: albumin; conditions: after s.c. administration and absorption into the circulation; cited from earlier work
substance,measurement,setting,value
insulin icodec,Participants reporting adverse events,[1],12 (48%) participants
same,Cmax after single dose higher for upper arm versus thigh,[2],24%
same,Binding to albumin,[3],binds strongly to albumin
